ChEMBL document CHEMBL3124849, “Total synthesis of burkholdacs A and B and 5,6,20-tri-epi-burkholdac A: HDAC inhibition and antiproliferative activity” (Eur J Med Chem, 2014)

How the values were obtained:
[1] = Selectivity index, ratio of IC50 for mouse HDAC6 to IC50 for human HDAC1
Method in brief: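 Ratio of HDAC6 IC50 to HDAC1 IC50. Both enzymes were FLAG-immunopurified from transfected 293T cells: human HDAC1 and mouse HDAC6. Each was assayed on Ac-KGLGK(Ac)-MCA with 100 µM DTT at 37 °C for 30 min, developed with trypsin, and AMC read by fluorescence. IC50s are means of ≥3 curves.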

[2] = system: SF-268; assay: Cytotoxicity against human SF268 cells by SRB assay; type: functional
Method in brief: (§1)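 Tested at the Japanese Foundation for Cancer Research panel of 39 human cancer cell lines. Five concentrations per compound, spanning 10^-10 to 10^-6 M or 10^-8 to 10^-4 M. Growth measured by sulforhodamine B colorimetry. GI50 is the concentration giving 50% growth inhibition relative to control.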

[3] = system: U-251; assay: Cytotoxicity against human U251 cells by SRB assay; type: functional; method in brief: as §1
[4] = system: MDA-MB-231; assay: Cytotoxicity against human MDA-MB-231 cells by SRB assay; type: functional; method in brief: as §1
[5] = Cytotoxicity against human HBC5 cells by SRB assay; type: functional; method in brief: as §1
[6] = system: MCF7; assay: Cytotoxicity against human MCF7 cells by SRB assay; type: functional; method in brief: as §1
[7] = Cytotoxicity against human BSY1 cells by SRB assay; type: functional; conditions: BSY-1; method in brief: as §1
[8] = Cytotoxicity against human HBC4 cells by SRB assay; type: functional; method in brief: as §1
[9] = target: T1, Protein deacetylase HDAC6 (Mus musculus, UniProt Q9Z2V5); assay: Inhibition of mouse HDAC6 expressed in human 293T cells using Ac-KGLGK(Ac)-MCA as substrate after 30 mins by fluorescence assay; type: cell-based
T1 sequence (Q9Z2V5 whole entry): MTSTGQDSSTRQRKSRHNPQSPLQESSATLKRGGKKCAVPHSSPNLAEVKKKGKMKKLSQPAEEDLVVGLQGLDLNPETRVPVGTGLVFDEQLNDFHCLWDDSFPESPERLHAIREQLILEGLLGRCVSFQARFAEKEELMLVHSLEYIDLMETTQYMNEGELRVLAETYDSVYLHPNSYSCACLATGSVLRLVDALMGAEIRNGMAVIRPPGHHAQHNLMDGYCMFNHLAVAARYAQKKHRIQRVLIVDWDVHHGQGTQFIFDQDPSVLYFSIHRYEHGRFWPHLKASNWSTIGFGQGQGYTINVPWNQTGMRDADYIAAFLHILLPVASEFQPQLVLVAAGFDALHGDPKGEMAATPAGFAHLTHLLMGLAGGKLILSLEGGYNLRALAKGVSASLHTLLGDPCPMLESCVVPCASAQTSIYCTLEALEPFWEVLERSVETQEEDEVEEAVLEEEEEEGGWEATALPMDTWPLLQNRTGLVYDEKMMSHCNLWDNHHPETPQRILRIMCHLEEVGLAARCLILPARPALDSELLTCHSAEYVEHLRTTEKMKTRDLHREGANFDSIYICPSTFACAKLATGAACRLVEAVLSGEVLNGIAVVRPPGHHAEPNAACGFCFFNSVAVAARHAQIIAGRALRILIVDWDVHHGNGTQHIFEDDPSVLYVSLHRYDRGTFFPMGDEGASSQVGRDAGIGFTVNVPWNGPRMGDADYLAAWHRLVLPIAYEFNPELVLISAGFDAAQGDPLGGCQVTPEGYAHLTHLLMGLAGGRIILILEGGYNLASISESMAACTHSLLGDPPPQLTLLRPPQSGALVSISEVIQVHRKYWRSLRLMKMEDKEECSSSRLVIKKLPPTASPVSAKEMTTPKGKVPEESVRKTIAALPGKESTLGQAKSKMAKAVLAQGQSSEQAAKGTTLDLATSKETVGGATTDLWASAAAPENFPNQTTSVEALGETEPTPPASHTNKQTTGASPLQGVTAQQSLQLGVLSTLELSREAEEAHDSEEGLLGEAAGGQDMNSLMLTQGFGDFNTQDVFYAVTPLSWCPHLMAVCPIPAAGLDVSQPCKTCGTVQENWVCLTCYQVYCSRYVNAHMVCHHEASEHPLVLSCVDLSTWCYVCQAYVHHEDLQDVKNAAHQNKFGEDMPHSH

[10] = target: T2, Histone deacetylase 1 (Homo sapiens, UniProt Q13547); assay: Inhibition of human HDAC1 expressed in human 293T cells using Ac-KGLGK(Ac)-MCA as substrate after 30 mins by fluorescence assay
[11] = system: PC-3; assay: Cytotoxicity against human PC3 cells by SRB assay; type: functional; method in brief: as §1
[12] = system: DU-145; assay: Cytotoxicity against human DU145 cells by SRB assay; type: functional; method in brief: as §1
[13] = Cytotoxicity against human MKN45 cells by SRB assay; type: functional; conditions: MKN-45; method in brief: as §1
[14] = Cytotoxicity against human MKN74 cells by SRB assay; type: functional; conditions: MKN-74; method in brief: as §1
[15] = Cytotoxicity against human MKN7 cells by SRB assay; type: functional; conditions: MKN-7; method in brief: as §1
[16] = Cytotoxicity against human MKN28 cells by SRB assay; type: functional; conditions: MKN-28; method in brief: as §1
[17] = Cytotoxicity against human MKN1 cells by SRB assay; type: functional; conditions: MKN-1; method in brief: as §1
[18] = system: St-4; assay: Cytotoxicity against human St-4 cells by SRB assay; type: functional; method in brief: as §1
[19] = system: ACHN; assay: Cytotoxicity against human ACHN cells by SRB assay; type: functional; method in brief: as §1
[20] = Cytotoxicity against human RXF631L cells by SRB assay; type: functional; conditions: RXF 631; method in brief: as §1
[21] = system: SK-OV-3; assay: Cytotoxicity against human SKOV3 cells by SRB assay; type: functional; method in brief: as §1
[22] = system: OVCAR-8; assay: Cytotoxicity against human OVCAR8 cells by SRB assay; type: functional; method in brief: as §1
[23] = Cytotoxicity against human OVCAR5 cells by SRB assay; type: functional; conditions: OVCAR-5; method in brief: as §1
[24] = Cytotoxicity against human OVCAR4 cells by SRB assay; type: functional; conditions: OVCAR-4; method in brief: as §1
[25] = system: OVCAR-3; assay: Cytotoxicity against human OVCAR3 cells by SRB assay; type: functional; method in brief: as §1
[26] = system: LOX IMVI; assay: Cytotoxicity against human LOXIMVI cells by SRB assay; type: functional; method in brief: as §1
[27] = Cytotoxicity against human DMS273 cells by SRB assay; type: functional; conditions: DMS-273; method in brief: as §1
[28] = Cytotoxicity against human DMS114 cells by SRB assay; type: functional; conditions: DMS-114; method in brief: as §1
[29] = system: NCI-H460; assay: Cytotoxicity against human NCI-H460 cells by SRB assay; type: functional; method in brief: as §1
[30] = system: A549; assay: Cytotoxicity against human A549 cells by SRB assay; type: functional; method in brief: as §1
[31] = system: NCI-H226; assay: Cytotoxicity against human NCI-H226 cells by SRB assay; type: functional; method in brief: as §1
[32] = system: NCI-H522; assay: Cytotoxicity against human NCI-H522 cells by SRB assay; type: functional; method in brief: as §1
[33] = system: NCI-H23; assay: Cytotoxicity against human NCI-H23 cells by SRB assay; type: functional; method in brief: as §1
[34] = system: HCT-116; assay: Cytotoxicity against human HCT116 cells by SRB assay; type: functional; method in brief: as §1
[35] = system: HCT-15; assay: Cytotoxicity against human HCT15 cells by SRB assay; type: functional; method in brief: as §1
[36] = system: HT-29; assay: Cytotoxicity against human HT-29 cells by SRB assay; type: functional; method in brief: as §1
[37] = system: KM12; assay: Cytotoxicity against human KM12 cells by SRB assay; type: functional; method in brief: as §1
[38] = Cytotoxicity against human SNB78 cells by SRB assay; type: functional; conditions: SNB-78; method in brief: as §1
[39] = system: HCC 2998; assay: Cytotoxicity against human HCC2998 cells by SRB assay; type: functional; method in brief: as §1
[40] = system: SNB-75; assay: Cytotoxicity against human SNB75 cells by SRB assay; type: functional; method in brief: as §1
[41] = system: SF-295; assay: Cytotoxicity against human SF295 cells by SRB assay; type: functional; method in brief: as §1
[42] = system: SF-539; assay: Cytotoxicity against human SF539 cells by SRB assay; type: functional; method in brief: as §1
[43] = target: T2, Histone deacetylase 1; assay: Ratio of FK228 IC50 to compound IC50 for human HDAC1 expressed in human 293T cells; type: cell-based
Method in brief: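 FLAG-tagged human HDAC1 was expressed transiently in 293T cells (pcDNA3-HDAC1), immunoprecipitated with anti-FLAG M2 and eluted with FLAG peptide. Enzyme was incubated with 2 mM stock Ac-KGLGK(Ac)-MCA in 20 mM Tris-HCl pH 8.0, 150 mM NaCl, 10% glycerol, 100 μM DTT, for 30 min at 37 °C. Trypsin then released AMC, read by fluorescence. IC50 is the mean of ≥3 dose-response curves; FK228 reference run alongside.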

T2 sequence (Q13547 whole entry): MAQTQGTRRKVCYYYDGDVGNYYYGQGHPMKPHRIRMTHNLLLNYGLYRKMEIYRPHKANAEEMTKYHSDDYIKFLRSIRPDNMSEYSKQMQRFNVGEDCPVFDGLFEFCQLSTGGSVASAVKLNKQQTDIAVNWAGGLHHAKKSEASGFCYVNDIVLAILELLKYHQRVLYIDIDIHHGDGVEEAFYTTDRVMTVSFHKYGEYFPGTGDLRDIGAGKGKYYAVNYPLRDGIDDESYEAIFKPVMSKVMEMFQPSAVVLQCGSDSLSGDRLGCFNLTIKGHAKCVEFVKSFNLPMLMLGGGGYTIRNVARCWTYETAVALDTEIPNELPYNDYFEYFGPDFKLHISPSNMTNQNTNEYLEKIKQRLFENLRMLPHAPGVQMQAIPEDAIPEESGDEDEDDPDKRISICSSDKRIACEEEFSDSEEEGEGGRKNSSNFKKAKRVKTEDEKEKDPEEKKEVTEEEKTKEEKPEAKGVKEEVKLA

CC(C)[C@H]1NC(=O)[C@H]2CSSCC/C=C/[C@H](CC(=O)N[C@H](C)C(=O)N2)OC(=O)C[C@@H]1O
Ratio IC50 [1]: 485

CSCC[C@@H]1NC(=O)C[C@H]2/C=C/CCSSC[C@@H](NC1=O)C(=O)N[C@@H](C(C)C)[C@H](O)CC(=O)O2
GI50 [2]: 960 nM | GI50 [3]: 410 nM | GI50 [4]: 1800 nM | GI50 [5]: 1900 nM | GI50 [6]: 1800 nM | GI50 [7]: 1600 nM | GI50 [8]: 1300 nM | IC50 [9]: > 10000 nM | IC50 [10]: 337 nM | GI50 [11]: 1600 nM | GI50 [12]: 1500 nM | GI50 [13]: 3700 nM | GI50 [14]: 1500 nM | GI50 [15]: 2100 nM | GI50 [16]: 1900 nM | GI50 [17]: 1400 nM | GI50 [18]: 3400 nM | GI50 [19]: 4400 nM | GI50 [20]: 4000 nM | GI50 [21]: 1700 nM | GI50 [22]: 1900 nM | GI50 [23]: 1300 nM | GI50 [24]: 1800 nM | GI50 [25]: 1800 nM | GI50 [26]: 230 nM | GI50 [27]: 2300 nM | GI50 [28]: 1300 nM | GI50 [29]: 1800 nM | GI50 [30]: 1400 nM | GI50 [31]: 1700 nM | GI50 [32]: 360 nM | GI50 [33]: 1600 nM | GI50 [34]: 540 nM | GI50 [35]: 15 µM | GI50 [36]: 1400 nM | GI50 [37]: 1600 nM | GI50 [38]: 1700 nM | GI50 [39]: 1700 nM | GI50 [40]: 1000 nM | GI50 [41]: 1600 nM | GI50 [42]: 1800 nM

CSCC[C@H]1NC(=O)C[C@H]2/C=C/CCSSC[C@@H](NC1=O)C(=O)N[C@H](C(C)C)[C@@H](O)CC(=O)O2
GI50 [2]: 1.8 nM | GI50 [3]: 2.2 nM | GI50 [4]: 1.8 nM | GI50 [5]: 7.8 nM | GI50 [6]: 2 nM | GI50 [7]: 4 nM | GI50 [8]: 3 nM | Ratio IC50 [43]: 3 | Ratio IC50 [1]: 1640 | IC50 [9]: 1970 nM | IC50 [10]: 1.2 nM | GI50 [11]: 4.4 nM | GI50 [12]: 0.82 nM | GI50 [13]: 7.6 nM | GI50 [14]: 1.8 nM | GI50 [15]: 4.1 nM | GI50 [16]: 8.5 nM | GI50 [17]: 0.67 nM | GI50 [18]: 8.1 nM | GI50 [19]: 3.4 nM | GI50 [20]: 1.3 nM | GI50 [21]: 0.78 nM | GI50 [22]: 0.68 nM | GI50 [23]: 1 nM | GI50 [24]: 5.8 nM | GI50 [25]: 2.2 nM | GI50 [26]: 0.5 nM | GI50 [27]: 3 nM | GI50 [28]: 0.97 nM | GI50 [29]: 0.91 nM | GI50 [30]: 0.57 nM | GI50 [31]: 0.47 nM | GI50 [32]: 0.2 nM | GI50 [33]: 0.64 nM | GI50 [34]: 0.51 nM | GI50 [35]: 0.3 µM | GI50 [36]: 0.65 nM | GI50 [37]: 0.76 nM | GI50 [38]: 460 nM | GI50 [39]: 0.67 nM | GI50 [40]: 3.6 nM | GI50 [41]: 3 nM | GI50 [42]: 0.72 nM
